{"source": "ChEMBL document CHEMBL5724801", "about": "“EUbOPEN Chemogenomics Library - Multiplex” (2024)", "key": {"Fibroblast": {"test_system": "Fibroblast", "assay": "Multiplex assay against human fibroblast", "type": "toxicity, cell-based", "in_short": "(§1)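 Phenotypes for tubulin, mitochondrial mass and membrane permeability are expressed as per cents of healthy-nucleus cells. Cells were stained live at seeding with Hoechst33342, BioTracker Green Microtubule Cytoskeleton Dye, MitoTracker Red and Annexin V Alexa Fluor 680, then imaged after compound addition on a CQ1 microscope at 37°C and 5% CO2. Machine-learning gating in CellPathfinder separated Hoechst high-intensity objects from normal cells, divided normal cells by nuclear state (healthy, pyknosed, fragmented) and divided pyknosed cells into mitotic or apoptotic.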"}, "HEK-293T": {"test_system": "HEK-293T", "assay": "Multiplex assay against HEK293T", "type": "toxicity, cell-based", "conditions": "human", "in_short": "as §1"}, "[1]": {"conditions": "24 h, 1 µM, compound concentration 1 uM"}, "[2]": {"conditions": "24 h, 10 µM, compound concentration 10 uM"}, "[3]": {"conditions": "48 h, 1 µM, compound concentration 1 uM"}, "[4]": {"conditions": "48 h, 10 µM, compound concentration 10 uM"}, "[5]": {"conditions": "12 h, 1 µM, compound concentration 1 uM"}, "[6]": {"conditions": "12 h, 10 µM, compound concentration 10 uM"}}, "note": "Values joined by “and” are separate entries in the source; they are usually repeats but may differ in a detail not shown here. Identical values can stand only once."}
{"smiles": "CCCCCN1C(=O)C2(COc3cc4c(cc32)OCO4)c2ccccc21", "note": "(stereo not drawn)", "values": [{"measurement": "Population Pyknosed Nuclei (%)", "setting": "Fibroblast; [1]", "result": "16.1% and 10.22%"}, {"measurement": "Population Tubulin-Different-Phenotype (%)", "setting": "Fibroblast; [1]", "result": "16.45% and 15.82%"}, {"measurement": "Total Cell Count", "setting": "Fibroblast; [1]", "result": "205 and 225"}, {"measurement": "Population Apoptotic (%)", "setting": "Fibroblast; [2]", "result": "4.65% and 8.82%"}, {"measurement": "Population Fragmented Nuclei (%)", "setting": "Fibroblast; [2]", "result": "8.78% and 2.37%"}, {"measurement": "Population Healthy Nuclei (%)", "setting": "Fibroblast; [2]", "result": "70.24% and 84.19%"}, {"measurement": "Population Hoechst High Intensity Objects (%)", "setting": "Fibroblast; [2]", "result": 0, "unit": "%"}, {"measurement": "Population Membrane Permeable-Phenotype (%)", "setting": "Fibroblast; [2]", "result": "1.39% and 0.94%"}, {"measurement": "Population Mitochondria Different-Phenotype (%)", "setting": "Fibroblast; [2]", "result": "13.19% and 12.21%"}, {"measurement": "Population Mitotic Cells (%)", "setting": "Fibroblast; [2]", "result": "95.35% and 91.18%"}, {"measurement": "Population Normal (%)", "setting": "Fibroblast; [2]", "result": 100, "unit": "%"}, {"measurement": "Population Pyknosed Nuclei (%)", "setting": "Fibroblast; [2]", "result": "20.98% and 13.44%"}, {"measurement": "Population Tubulin-Different-Phenotype (%)", "setting": "Fibroblast; [2]", "result": "42.36% and 37.09%"}, {"measurement": "Total Cell Count", "setting": "Fibroblast; [2]", "result": "205 and 253"}, {"measurement": "Population Fragmented Nuclei (%)", "setting": "Fibroblast; [3]", "result": "11.57% and 4.05%"}, {"measurement": "Population Healthy Nuclei (%)", "setting": "Fibroblast; [3]", "result": "82.41% and 89.64%"}, {"measurement": "Population Hoechst High Intensity Objects (%)", "setting": "Fibroblast; [3]", "result": 0, "unit": "%"}, {"measurement": "Population Membrane Permeable-Phenotype (%)", "setting": "Fibroblast; [3]", "result": "1.12% and 3.02%"}, {"measurement": "Population Mitotic Cells (%)", "setting": "Fibroblast; [3]", "result": "92.31% and 64.29%"}, {"measurement": "Population Normal (%)", "setting": "Fibroblast; [3]", "result": 100, "unit": "%"}, {"measurement": "Population Pyknosed Nuclei (%)", "setting": "Fibroblast; [3]", "result": "6.02% and 6.31%"}, {"measurement": "Population Tubulin-Different-Phenotype (%)", "setting": "Fibroblast; [3]", "result": "5.62% and 14.07%"}, {"measurement": "Total Cell Count", "setting": "Fibroblast; [3]", "result": "216 and 222"}, {"measurement": "Population Apoptotic (%)", "setting": "Fibroblast; [4]", "result": "37.5% and 23.53%"}, {"measurement": "Population Fragmented Nuclei (%)", "setting": "Fibroblast; [4]", "result": "7.32% and 3.05%"}, {"measurement": "Population Healthy Nuclei (%)", "setting": "Fibroblast; [4]", "result": "84.88% and 90.46%"}, {"measurement": "Population Hoechst High Intensity Objects (%)", "setting": "Fibroblast; [4]", "result": 0, "unit": "%"}, {"measurement": "Population Membrane Permeable-Phenotype (%)", "setting": "Fibroblast; [4]", "result": "1.15% and 2.95%"}, {"measurement": "Population Mitochondria Different-Phenotype (%)", "setting": "Fibroblast; [4]", "result": "15.52% and 5.91%"}, {"measurement": "Population Mitotic Cells (%)", "setting": "Fibroblast; [4]", "result": "62.5% and 76.47%"}, {"measurement": "Population Normal (%)", "setting": "Fibroblast; [4]", "result": 100, "unit": "%"}, {"measurement": "Population Pyknosed Nuclei (%)", "setting": "Fibroblast; [4]", "result": "7.8% and 6.49%"}, {"measurement": "Population Tubulin-Different-Phenotype (%)", "setting": "Fibroblast; [4]", "result": "16.09% and 33.76%"}, {"measurement": "Total Cell Count", "setting": "Fibroblast; [4]", "result": "205 and 262"}, {"measurement": "Population Apoptotic (%)", "setting": "HEK-293T; [5]", "result": "10.57% and 8.94%"}, {"measurement": "Population Fragmented Nuclei (%)", "setting": "HEK-293T; [5]", "result": "1.96% and 2%"}, {"measurement": "Population Hoechst High Intensity Objects (%)", "setting": "HEK-293T; [5]", "result": 0, "unit": "%"}, {"measurement": "Population Membrane Permeable-Phenotype (%)", "setting": "HEK-293T; [5]", "result": 0, "unit": "%"}, {"measurement": "Population Mitotic Cells (%)", "setting": "HEK-293T; [5]", "result": "89.43% and 91.06%"}, {"measurement": "Population Normal (%)", "setting": "HEK-293T; [5]", "result": 100, "unit": "%"}, {"measurement": "Population Pyknosed Nuclei (%)", "setting": "HEK-293T; [5]", "result": "40.2% and 82%"}, {"measurement": "Total Cell Count", "setting": "HEK-293T; [5]", "result": "306 and 150"}, {"measurement": "Population Apoptotic (%)", "setting": "HEK-293T; [6]", "result": "8.79% and 6.67%"}, {"measurement": "Population Fragmented Nuclei (%)", "setting": "HEK-293T; [6]", "result": "0.63% and 1.94%"}, {"measurement": "Population Hoechst High Intensity Objects (%)", "setting": "HEK-293T; [6]", "result": "0.31% and 0%"}, {"measurement": "Population Membrane Permeable-Phenotype (%)", "setting": "HEK-293T; [6]", "result": "1.48% and 0%"}, {"measurement": "Population Mitochondria Different-Phenotype (%)", "setting": "HEK-293T; [6]", "result": "29.63% and 35.29%"}, {"measurement": "Population Mitotic Cells (%)", "setting": "HEK-293T; [6]", "result": "91.21% and 93.33%"}, {"measurement": "Population Normal (%)", "setting": "HEK-293T; [6]", "result": "99.69% and 100%"}, {"measurement": "Population Pyknosed Nuclei (%)", "setting": "HEK-293T; [6]", "result": "57.05% and 87.1%"}, {"measurement": "Total Cell Count", "setting": "HEK-293T; [6]", "result": "320 and 155"}, {"measurement": "Population Apoptotic (%)", "setting": "HEK-293T; [1]", "result": "13.4% and 12.71%"}, {"measurement": "Population Fragmented Nuclei (%)", "setting": "HEK-293T; [1]", "result": "1.54% and 2.04%"}, {"measurement": "Population Healthy Nuclei (%)", "setting": "HEK-293T; [1]", "result": "79.73% and 37.76%"}, {"measurement": "Population Hoechst High Intensity Objects (%)", "setting": "HEK-293T; [1]", "result": "0% and 0.51%"}, {"measurement": "Population Membrane Permeable-Phenotype (%)", "setting": "HEK-293T; [1]", "result": "1.21% and 2.7%"}, {"measurement": "Population Mitochondria Different-Phenotype (%)", "setting": "HEK-293T; [1]", "result": "16.46% and 10.81%"}, {"measurement": "Population Mitotic Cells (%)", "setting": "HEK-293T; [1]", "result": "86.6% and 87.29%"}, {"measurement": "Population Normal (%)", "setting": "HEK-293T; [1]", "result": "100% and 99.49%"}, {"measurement": "Population Tubulin-Different-Phenotype (%)", "setting": "HEK-293T; [1]", "result": "11.86% and 4.05%"}, {"measurement": "Total Cell Count", "setting": "HEK-293T; [1]", "result": "518 and 197"}, {"measurement": "Population Apoptotic (%)", "setting": "HEK-293T; [2]", "result": "19.31% and 11.94%"}, {"measurement": "Population Fragmented Nuclei (%)", "setting": "HEK-293T; [2]", "result": "1.12% and 2.34%"}, {"measurement": "Population Hoechst High Intensity Objects (%)", "setting": "HEK-293T; [2]", "result": "0.22% and 0%"}, {"measurement": "Population Membrane Permeable-Phenotype (%)", "setting": "HEK-293T; [2]", "result": "1.34% and 0%"}, {"measurement": "Population Mitochondria Different-Phenotype (%)", "setting": "HEK-293T; [2]", "result": "25.5% and 21.21%"}, {"measurement": "Population Mitotic Cells (%)", "setting": "HEK-293T; [2]", "result": "80.69% and 88.06%"}, {"measurement": "Population Normal (%)", "setting": "HEK-293T; [2]", "result": "99.78% and 100%"}, {"measurement": "Population Pyknosed Nuclei (%)", "setting": "HEK-293T; [2]", "result": "32.37% and 78.36%"}, {"measurement": "Population Tubulin-Different-Phenotype (%)", "setting": "HEK-293T; [2]", "result": "30.2% and 15.15%"}, {"measurement": "Total Cell Count", "setting": "HEK-293T; [2]", "result": "449 and 171"}, {"measurement": "Population Apoptotic (%)", "setting": "HEK-293T; [3]", "result": "9.4% and 23.88%"}, {"measurement": "Population Fragmented Nuclei (%)", "setting": "HEK-293T; [3]", "result": "2.17% and 2.27%"}, {"measurement": "Population Healthy Nuclei (%)", "setting": "HEK-293T; [3]", "result": "88.04% and 75.97%"}, {"measurement": "Population Hoechst High Intensity Objects (%)", "setting": "HEK-293T; [3]", "result": "0% and 0.65%"}, {"measurement": "Population Membrane Permeable-Phenotype (%)", "setting": "HEK-293T; [3]", "result": "4.37% and 2.99%"}, {"measurement": "Population Mitochondria Different-Phenotype (%)", "setting": "HEK-293T; [3]", "result": "13.77% and 12.82%"}, {"measurement": "Population Mitotic Cells (%)", "setting": "HEK-293T; [3]", "result": "90.6% and 76.12%"}, {"measurement": "Population Normal (%)", "setting": "HEK-293T; [3]", "result": "100% and 99.35%"}, {"measurement": "Population Pyknosed Nuclei (%)", "setting": "HEK-293T; [3]", "result": "9.78% and 21.75%"}, {"measurement": "Population Fragmented Nuclei (%)", "setting": "HEK-293T; [4]", "result": "2.44% and 0.93%"}, {"measurement": "Population Healthy Nuclei (%)", "setting": "HEK-293T; [4]", "result": "80.51% and 57.41%"}, {"measurement": "Population Hoechst High Intensity Objects (%)", "setting": "HEK-293T; [4]", "result": 0, "unit": "%"}, {"measurement": "Population Membrane Permeable-Phenotype (%)", "setting": "HEK-293T; [4]", "result": "5.04% and 0%"}, {"measurement": "Population Mitochondria Different-Phenotype (%)", "setting": "HEK-293T; [4]", "result": "42.8% and 31.45%"}, {"measurement": "Population Mitotic Cells (%)", "setting": "HEK-293T; [4]", "result": "93.2% and 75.56%"}, {"measurement": "Population Normal (%)", "setting": "HEK-293T; [4]", "result": 100, "unit": "%"}, {"measurement": "Population Pyknosed Nuclei (%)", "setting": "HEK-293T; [4]", "result": "17.05% and 41.67%"}]}
